Reference: ChEMBL document CHEMBL1138351, “Small, potent, and selective diaryl phosphonate inhibitors for urokinase-type plasminogen activator with in vivo antimetastatic properties” (J Med Chem, 2007)

Columns and labels:
[1] = Antimetastatic activity against Brown Norwegian rat bearing BN472 tumor assessed as decrease in number of lung foci at 0.1 mg/kg, ip administered once daily after 4 days of tumor transplantation for 17 to 18 days relative to control; type: functional; parameters: scale not given: the % may be the effect or the level left; details: route intraperitoneal
In short: (§1)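 BN472 breast tumours implanted orthotopically in rats and left to grow three days. From day 4, compounds were given i.p. daily for 17–18 days at 0.1 or 1 mg/kg. Controls received vehicle i.p. only. Lung foci were counted and axillary lymph nodes weighed at the end of treatment. Groups were compared with control at an unadjusted significance level of P 0.05.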

Rattus norvegicus [2] = test: Toxicity in Brown Norwegian rat bearing BN472 tumor assessed as decrease in spleen weight at 1 mg/kg, ip administered once daily after 4 days of tumor transplantation for 17 to 18 days relative to control; type: organism-based; parameters: dose 1 mg/kg, route intraperitoneal; scale not given: the % may be the effect or the level left; details: in vivo
In short: (§2)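 Orthotopic BN472 breast tumour model in rats. Daily i.p. dosing at 0.1 or 1 mg/kg started on day 4 and ran 17–18 days, with vehicle-only i.p. controls. Side effects were assessed from body weight and the weights of several organs, compared with controls.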

Rattus norvegicus [3] = test: Toxicity in Brown Norwegian rat bearing BN472 tumor assessed as decrease in adrenal weight at 0.1 mg/kg, ip administered once daily after 4 days of tumor transplantation for 17 to 18 days relative to control; type: organism-based; parameters: dose 0.1 mg/kg, route intraperitoneal; scale not given: the % may be the effect or the level left; details: in vivo; in short: as §2
Rattus norvegicus [4] = test: Toxicity in Brown Norwegian rat bearing BN472 tumor assessed as increase in uterus weight at 1 mg/kg, ip administered once daily after 4 days of tumor transplantation for 17 to 18 days relative to control; type: organism-based; parameters: dose 1 mg/kg, route intraperitoneal; details: in vivo; in short: as §2
[5] = Stability in human plasma after 3 hrs; type: ADME, cell-free; details: read-out: Stability
In short: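 Compound was added from 10 mM DMSO stock to human plasma at 200 µM final and shaken at 37 °C for up to 24 h. Aliquots were quenched in methanol and centrifuged. The supernatant was diluted with internal standard and analysed by LC/MS/MS in triplicate. Result is given as % parent compound remaining.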

Rattus norvegicus [6] = test: Toxicity in Brown Norwegian rat bearing BN472 tumor assessed as decrease in liver weight at 0.1 mg/kg, ip administered once daily after 4 days of tumor transplantation for 17 to 18 days relative to control; type: organism-based; parameters: dose 0.1 mg/kg, route intraperitoneal; scale not given: the % may be the effect or the level left; details: in vivo; in short: as §2
Rattus norvegicus [7] = test: Toxicity in Brown Norwegian rat bearing BN472 tumor assessed as decrease in spleen weight at 0.1 mg/kg, ip administered once daily after 4 days of tumor transplantation for 17 to 18 days relative to control; type: organism-based; parameters: dose 0.1 mg/kg, route intraperitoneal; scale not given: the % may be the effect or the level left; details: in vivo; in short: as §2
[8] = biological target: Urokinase-type plasminogen activator (Rattus norvegicus, UniProt P29598); test: Inhibition of rat uPA
Plasminogen [9] = biological target: Plasminogen (Rattus norvegicus, UniProt Q01177); test: Inhibition of rat plasmin
[10] = Chemical stability assessed as half life of hydrolysis at pH 1; type: physicochemical; details: buffer
Rattus norvegicus [11] = test: Toxicity in Brown Norwegian rat bearing BN472 tumor assessed as increase in lung weight at 0.1 mg/kg, ip administered once daily after 4 days of tumor transplantation for 17 to 18 days relative to control; type: organism-based; parameters: dose 0.1 mg/kg, route intraperitoneal; details: in vivo; in short: as §2
[12] = Antimetastatic activity against Brown Norwegian rat bearing BN472 tumor assessed as reduction of interpectoral lymph node weight at 1 mg/kg, ip administered once daily after 4 days of tumor transplantation for 17 to 18 days relative to control; type: functional; parameters: scale not given: the % may be the effect or the level left; details: route intraperitoneal
[13] = Antimetastatic activity against Brown Norwegian rat bearing BN472 tumor assessed as reduction of interpectoral lymph node weight at 0.1 mg/kg, ip administered once daily after 4 days of tumor transplantation for 17 to 18 days relative to control; type: functional; parameters: scale not given: the % may be the effect or the level left; details: route intraperitoneal
[14] = Antitumor activity against Brown Norwegian rat bearing BN472 tumor assessed as reduction of tumor size at 1 mg/kg, ip administered once daily after 4 days of tumor transplantation for 17 to 18 days relative to control; type: functional; parameters: scale not given: the % may be the effect or the level left; details: route intraperitoneal
In short: (§3)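 Rats bearing orthotopic BN472 breast tumours (grown three days) were dosed i.p. daily from day 4 for 17–18 days at 0.1 or 1 mg/kg. Vehicle-only i.p. controls were included. Tumour size and tumour weight were measured at the end of the treatment period and compared with controls.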

[15] = Distribution coefficient, log D in octanol and phosphate buffer saline at pH 7.4; type: physicochemical; details: octanol/phosphate buffered saline
In short: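 A 10 mM DMSO stock was added to a 1:1 octanol/PBS pH 7.4 mixture. Measured in duplicate.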

[16] = Antimetastatic activity against Brown Norwegian rat bearing BN472 tumor assessed as decrease in number of lung foci at 1 mg/kg, ip administered once daily after 4 days of tumor transplantation for 17 to 18 days relative to control; type: functional; parameters: scale not given: the % may be the effect or the level left; details: route intraperitoneal; in short: as §1
[17] = Antitumor activity aganist Brown Norwegian rat bearing BN472 tumor assessed as reduction of tumor size at 0.1 mg/kg, ip administered once daily after 4 days of tumor transplantation for 17 to 18 days relative to control; type: functional; parameters: scale not given: the % may be the effect or the level left; details: route intraperitoneal; in short: as §3
[18] = Apparent solubility in phosphate buffered saline at pH 7.4 after 2 hrs; type: ADME
In short: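 Compounds were serially diluted from 10 mM DMSO stock into PBS pH 7.4 (2% DMSO final), giving 1–200 µM final at eight concentrations, in duplicate. Incubation was 2 h at 37 °C. Solubility was taken as the onset of increased absorbance at 620 nm.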

Rattus norvegicus [19] = test: Toxicity in Brown Norwegian rat bearing BN472 tumor assessed as effect on body weight at 1 mg/kg, ip administered once daily after 4 days of tumor transplantation for 17 to 18 days relative to control; type: organism-based; parameters: dose 1 mg/kg, route intraperitoneal; details: in vivo; in short: as §2
[20] = Antimetastatic activity against Brown Norwegian rat bearing BN472 tumor assessed as reduction of axillary lymph node weight at 0.1 mg/kg, ip administered once daily after 4 days of tumor transplantation for 17 to 18 days relative to control; type: functional; parameters: scale not given: the % may be the effect or the level left; details: route intraperitoneal; in short: as §1
Prothrombin [21] = biological target: Prothrombin (Mus musculus, UniProt P19221); test: Inhibition of mouse thrombin
Plasminogen [22] = biological target: Plasminogen (Mus musculus, UniProt P20918); test: Inhibition of mouse plasmin
Rattus norvegicus [23] = test: Toxicity in Brown Norwegian rat bearing BN472 tumor assessed as effect on body weight at 0.1 mg/kg, ip administered once daily after 4 days of tumor transplantation for 17 to 18 days relative to control; type: organism-based; parameters: dose 0.1 mg/kg, route intraperitoneal; details: in vivo; in short: as §2
Rattus norvegicus [24] = test: Toxicity in Brown Norwegian rat bearing BN472 tumor assessed as increase in kidney weight at 0.1 mg/kg, ip administered once daily after 4 days of tumor transplantation for 17 to 18 days relative to control; type: organism-based; parameters: dose 0.1 mg/kg, route intraperitoneal; details: in vivo; in short: as §2
Plasminogen [25] = biological target: Plasminogen (Homo sapiens, UniProt P00747); test: Inhibition of human plasmin
In short: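 Plasmin from human plasma at about 5 mU was preincubated with inhibitor (0–250 µM final) for 15 min at 37 °C. Substrate was S-2366 at 580 µM in Tris pH 7.4. Initial rate was read at 405 nm, in duplicate. IC50 came from a four-parameter logistic fit.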

[26] = Antitumor activity aganist Brown Norwegian rat bearing BN472 tumor assessed as reduction of tumor weight at 0.1 mg/kg, ip administered once daily after 4 days of tumor transplantation for 17 to 18 days relative to control; type: functional; parameters: scale not given: the % may be the effect or the level left; details: route intraperitoneal; in short: as §3
Rattus norvegicus [27] = test: Toxicity in Brown Norwegian rat bearing BN472 tumor assessed as increase in uterus weight at 0.1 mg/kg, ip administered once daily after 4 days of tumor transplantation for 17 to 18 days relative to control; type: organism-based; parameters: dose 0.1 mg/kg, route intraperitoneal; details: in vivo; in short: as §2
[28] = biological target: Urokinase-type plasminogen activator (Homo sapiens, UniProt P00749)
Rattus norvegicus [29] = test: Toxicity in Brown Norwegian rat bearing BN472 tumor assessed as increase in kidney weight at 1 mg/kg, ip administered once daily after 4 days of tumor transplantation for 17 to 18 days relative to control; type: organism-based; parameters: dose 1 mg/kg, route intraperitoneal; details: in vivo; in short: as §2
[30] = Chemical stability assessed as half life of hydrolysis at pH 7.4; type: physicochemical; details: buffer
[31] = Chemical stability assessed as half life of hydrolysis at pH 4; type: physicochemical; details: buffer
[32] = biological target: Urokinase-type plasminogen activator (Mus musculus, UniProt P06869); test: Inhibition of mouse uPA
[33] = Chemical stability assessed as half life of hydrolysis at pH 8.8; type: physicochemical; details: buffer
Prothrombin [34] = biological target: Prothrombin (Rattus norvegicus, UniProt P18292); test: Inhibition of rat thrombin
Rattus norvegicus [35] = test: Toxicity in Brown Norwegian rat bearing BN472 tumor assessed as decrease in liver weight at 1 mg/kg, ip administered once daily after 4 days of tumor transplantation for 17 to 18 days relative to control; type: organism-based; parameters: dose 1 mg/kg, route intraperitoneal; scale not given: the % may be the effect or the level left; details: in vivo; in short: as §2
[36] = Antimetastatic activity against Brown Norwegian rat bearing BN472 tumor assessed as reduction of axillary lymph node weight at 1 mg/kg, ip administered once daily after 4 days of tumor transplantation for 17 to 18 days relative to control; type: functional; parameters: scale not given: the % may be the effect or the level left; details: route intraperitoneal; in short: as §1
Prothrombin [37] = biological target: Prothrombin (Homo sapiens, UniProt P00734); test: Inhibition of human thrombin
In short: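 Human plasma thrombin was assayed at 37 °C in Tris pH 8.3. […] Initial rate was read at 405 nm, in duplicate. IC50 was obtained from a four-parameter logistic fit.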

[38] = Antitumor activity against Brown Norwegian rat bearing BN472 tumor assessed as reduction of tumor weight at 1 mg/kg, ip administered once daily after 4 days of tumor transplantation for 17 to 18 days relative to control; type: functional; parameters: scale not given: the % may be the effect or the level left; details: route intraperitoneal; in short: as §3

Plasminogen (Mus musculus, UniProt P20918), sequence (P20918 98-581 limits assumed): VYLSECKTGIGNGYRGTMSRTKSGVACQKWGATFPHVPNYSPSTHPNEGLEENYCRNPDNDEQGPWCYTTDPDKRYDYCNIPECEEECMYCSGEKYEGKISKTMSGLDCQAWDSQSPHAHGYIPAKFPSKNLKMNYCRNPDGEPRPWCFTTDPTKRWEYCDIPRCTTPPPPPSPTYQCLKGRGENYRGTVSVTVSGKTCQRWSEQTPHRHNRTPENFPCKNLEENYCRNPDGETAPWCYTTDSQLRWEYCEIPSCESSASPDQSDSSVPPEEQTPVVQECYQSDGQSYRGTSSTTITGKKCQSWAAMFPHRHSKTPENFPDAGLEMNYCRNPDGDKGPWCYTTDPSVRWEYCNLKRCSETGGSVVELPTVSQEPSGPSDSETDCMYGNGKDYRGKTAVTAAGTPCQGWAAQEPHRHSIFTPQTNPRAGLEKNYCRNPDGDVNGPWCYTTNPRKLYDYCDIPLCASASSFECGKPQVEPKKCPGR
Plasminogen (Mus musculus, UniProt P20918), sequence (P20918 582-812 limits assumed): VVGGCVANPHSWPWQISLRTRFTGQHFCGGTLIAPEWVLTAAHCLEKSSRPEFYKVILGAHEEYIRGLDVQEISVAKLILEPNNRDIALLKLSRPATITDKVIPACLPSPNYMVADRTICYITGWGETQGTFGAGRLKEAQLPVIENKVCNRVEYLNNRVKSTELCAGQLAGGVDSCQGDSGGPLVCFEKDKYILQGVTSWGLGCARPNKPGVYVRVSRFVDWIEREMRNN
Urokinase-type plasminogen activator (Mus musculus, UniProt P06869), sequence (P06869 21-178 limits assumed): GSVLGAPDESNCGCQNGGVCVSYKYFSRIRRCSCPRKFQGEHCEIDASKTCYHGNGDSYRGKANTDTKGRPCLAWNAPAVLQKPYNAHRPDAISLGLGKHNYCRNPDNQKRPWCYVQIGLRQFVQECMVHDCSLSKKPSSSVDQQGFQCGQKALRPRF
Urokinase-type plasminogen activator (Mus musculus, UniProt P06869), sequence (P06869 180-433 limits assumed): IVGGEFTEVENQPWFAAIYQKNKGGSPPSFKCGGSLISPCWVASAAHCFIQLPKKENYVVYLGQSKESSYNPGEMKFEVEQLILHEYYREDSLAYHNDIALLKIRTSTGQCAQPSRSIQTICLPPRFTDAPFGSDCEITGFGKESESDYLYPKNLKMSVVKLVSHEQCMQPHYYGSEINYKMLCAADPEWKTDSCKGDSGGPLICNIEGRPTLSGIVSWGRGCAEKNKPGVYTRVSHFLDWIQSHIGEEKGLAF
Plasminogen (Rattus norvegicus, UniProt Q01177), sequence (Q01177 97-581 limits assumed): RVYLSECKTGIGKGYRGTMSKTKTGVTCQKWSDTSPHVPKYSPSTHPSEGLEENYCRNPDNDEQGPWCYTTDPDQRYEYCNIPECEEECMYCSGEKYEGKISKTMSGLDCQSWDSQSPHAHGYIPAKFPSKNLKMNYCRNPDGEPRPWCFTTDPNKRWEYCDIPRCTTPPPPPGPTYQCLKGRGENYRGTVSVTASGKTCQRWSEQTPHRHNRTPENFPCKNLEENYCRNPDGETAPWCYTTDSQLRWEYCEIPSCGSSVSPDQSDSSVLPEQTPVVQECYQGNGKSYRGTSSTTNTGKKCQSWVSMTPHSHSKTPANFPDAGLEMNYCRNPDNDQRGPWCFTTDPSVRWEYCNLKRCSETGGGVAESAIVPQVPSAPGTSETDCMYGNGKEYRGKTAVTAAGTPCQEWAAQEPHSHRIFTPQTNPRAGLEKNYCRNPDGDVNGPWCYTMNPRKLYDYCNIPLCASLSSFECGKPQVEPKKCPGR
Plasminogen (Rattus norvegicus, UniProt Q01177), sequence (Q01177 582-812 limits assumed): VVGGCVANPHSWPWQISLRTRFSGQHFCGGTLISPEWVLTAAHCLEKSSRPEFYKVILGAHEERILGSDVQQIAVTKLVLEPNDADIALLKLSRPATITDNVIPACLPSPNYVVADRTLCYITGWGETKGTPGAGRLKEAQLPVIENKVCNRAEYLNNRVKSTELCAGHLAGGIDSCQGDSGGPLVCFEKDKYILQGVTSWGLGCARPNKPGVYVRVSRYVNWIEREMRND
Urokinase-type plasminogen activator (Rattus norvegicus, UniProt P29598), sequence (P29598 20-177 limits assumed): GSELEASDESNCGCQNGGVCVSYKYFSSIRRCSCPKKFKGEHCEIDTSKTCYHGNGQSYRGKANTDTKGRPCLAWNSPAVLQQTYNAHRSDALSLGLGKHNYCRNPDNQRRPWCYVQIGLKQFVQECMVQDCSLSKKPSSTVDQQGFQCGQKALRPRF
Urokinase-type plasminogen activator (Rattus norvegicus, UniProt P29598), sequence (P29598 179-432 limits assumed): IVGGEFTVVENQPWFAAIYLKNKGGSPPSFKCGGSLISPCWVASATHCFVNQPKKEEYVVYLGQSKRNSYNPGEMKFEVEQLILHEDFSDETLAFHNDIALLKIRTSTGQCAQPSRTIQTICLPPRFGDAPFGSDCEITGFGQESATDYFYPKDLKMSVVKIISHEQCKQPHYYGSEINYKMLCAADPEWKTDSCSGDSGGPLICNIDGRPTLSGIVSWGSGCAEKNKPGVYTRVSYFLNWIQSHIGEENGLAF
Plasminogen (Homo sapiens, UniProt P00747), sequence (P00747 97-580 limits assumed): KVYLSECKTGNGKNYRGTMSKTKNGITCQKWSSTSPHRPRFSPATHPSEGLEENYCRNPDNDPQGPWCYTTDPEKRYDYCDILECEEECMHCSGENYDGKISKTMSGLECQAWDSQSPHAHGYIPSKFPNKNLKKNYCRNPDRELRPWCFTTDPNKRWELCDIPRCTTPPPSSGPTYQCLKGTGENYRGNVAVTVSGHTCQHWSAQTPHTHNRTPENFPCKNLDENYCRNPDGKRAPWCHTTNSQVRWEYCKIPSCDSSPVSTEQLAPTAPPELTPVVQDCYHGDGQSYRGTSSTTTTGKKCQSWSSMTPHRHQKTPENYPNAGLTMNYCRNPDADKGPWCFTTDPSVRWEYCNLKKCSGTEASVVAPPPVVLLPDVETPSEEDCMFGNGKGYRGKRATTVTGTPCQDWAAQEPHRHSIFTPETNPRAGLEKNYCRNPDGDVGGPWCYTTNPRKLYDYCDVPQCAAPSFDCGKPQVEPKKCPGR
Plasminogen (Homo sapiens, UniProt P00747), sequence (P00747 581-810 limits assumed): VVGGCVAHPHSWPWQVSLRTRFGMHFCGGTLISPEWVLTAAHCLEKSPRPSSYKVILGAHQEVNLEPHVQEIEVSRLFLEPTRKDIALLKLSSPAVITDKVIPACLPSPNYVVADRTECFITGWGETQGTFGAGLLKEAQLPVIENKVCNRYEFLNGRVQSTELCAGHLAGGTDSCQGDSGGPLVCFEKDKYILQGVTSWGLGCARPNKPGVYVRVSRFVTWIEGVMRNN

COC(=O)NC(Cc1ccc(NC(=N)N)cc1)P(=O)(Oc1ccccc1)Oc1ccccc1 (stereo not drawn)
Activity [1]: 29% | Activity (Rattus norvegicus [2]): 12% | Activity (Rattus norvegicus [3]): 3% | Activity (Rattus norvegicus [4]): 36% | remaining at 3 h [5]: 63% | Activity (Rattus norvegicus [6]): 2% | Activity (Rattus norvegicus [7]): 17% | IC50 [8]: 0.0195 µM | IC50 (Plasminogen [9]): 15 µM | half-life [10]: > 336 h | Activity (Rattus norvegicus [11]): 3% | Activity [12]: 8% | Activity [13]: 10% | Activity [14]: 11% | logD [15]: 1.1 | Activity [16]: 61% | Activity [17]: 17% | solubility at 2 h [18]: > 200 µM | Activity (Rattus norvegicus [19]): 169.5 g | Activity [20]: 46% | IC50 (Prothrombin [21]): 42 µM | IC50 (Plasminogen [22]): 25 µM | Activity (Rattus norvegicus [23]): 168.5 g | Activity (Rattus norvegicus [24]): 3% | IC50 (Plasminogen [25]): 13 µM | Activity [26]: 27% | Activity (Rattus norvegicus [27]): 30% | Kapp [28]: 62000 M⁻¹ s⁻¹ | Activity (Rattus norvegicus [29]): 8% | half-life [30]: 120 h | half-life [31]: > 336 h | IC50 [32]: 0.032 µM | half-life [33]: 6 h | IC50 (Prothrombin [34]): > 100 µM | Activity (Rattus norvegicus [35]): 3% | Activity [36]: 61% | IC50 (Prothrombin [37]): 17 µM | Activity [38]: 9%
